Assay outcomes: PubChem BioAssay, several laboratories
In the library only some 1.1% were active in any assay of this set; here they are far more common.
Vif imaging: inhibitors of HIV Vif. HEK293T cells, Vif self-association by quenched fluorescence, imaging, 24 h. 0.35% of 340,000 active. inhibition, % at 7.49 µM; in the data active means inhibition above about 50%, passing the limit was not always enough
NR2E3 ag-1: agonists of human NR2E3 nuclear receptor; 0.35% of 360,000 active; Q9Y5X4; inhibition of corepressor binding, % at 3.98 µM; AID 602229; CHO-S Gal4-NCOR/VP16-NR2E3 two-hybrid, luciferase;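 active means inhibition above the mean of all tested compounds plus 3 SD, cut at about 70% in these data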;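 further: 0% = DMSO with NR2E3 transfected cells and 100% = cells lacking NR2E3 construct; higher means lower luciferase signal from less NR2E3 corepressor binding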
Target sequence (Q9Y5X4 whole entry, looked up, the tested form may be a part): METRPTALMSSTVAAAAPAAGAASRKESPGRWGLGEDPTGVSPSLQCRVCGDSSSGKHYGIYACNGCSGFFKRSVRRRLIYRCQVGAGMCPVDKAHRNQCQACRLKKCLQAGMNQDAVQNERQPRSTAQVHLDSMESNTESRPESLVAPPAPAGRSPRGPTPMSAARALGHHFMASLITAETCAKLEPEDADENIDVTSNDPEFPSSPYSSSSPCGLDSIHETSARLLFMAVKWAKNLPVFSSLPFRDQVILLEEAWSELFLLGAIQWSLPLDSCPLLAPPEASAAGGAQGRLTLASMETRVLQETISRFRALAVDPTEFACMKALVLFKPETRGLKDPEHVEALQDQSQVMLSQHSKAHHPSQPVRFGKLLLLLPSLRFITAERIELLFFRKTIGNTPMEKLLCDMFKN
HCV core dimer: HCV core protein dimerization inhibition | AID 1899 | TR-FRET GST/Flag-core106 dimerization, 1536-well | 0.33% of 300,000 active | inhibition, % at 5 µM;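 active means inhibition above the mean of all tested compounds plus 3 SD, set per screening campaign, cut at about 45% in these data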
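Material: Tagged HCV core106 pair (GST and Flag) | Amount: GST-core106 13.5 nM, Flag-core106 17 nM | Medium: KF-containing HEPES buffer, pH 7.45, DTT, CHAPS, BSA | Reagent: Eu donor and XL665 acceptor anti-tag antibodies | Schedule: 4 h at 22.5 °C | Technique: Time-resolved FRET, ex 340 nm, em 617 and 671 nm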
NR2E3 ag-2: activates human photoreceptor nuclear receptor NR2E3. inhibition of corepressor binding, % at 4.78 µM. GST-NR2E3/biotin-RetCOR TR-FRET, 1536-well. 0.12% of 320,000 active;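 active means percent inhibition above the cutoff of mean plus 3 SD of all tested compounds, set per screening campaign, cut at about 20% in these data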;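 further: 0% = DMSO wells and 100% = biotin wells as full block of FRET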
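Material: NR2E3–RetCOR corepressor complex / Amount: 1.35 nM GST-NR2E3 / Medium: Tris pH 7.5 / Compound: single nominal compound dose of 4.8 µM / Incubation: 5 h at 4 °C / Technique: TR-FRET, Eu(K)-anti-GST donor, streptavidin-D2 acceptor, ex 340, em 617/671 nm / Read-out basis: percent loss of FRET ratio relative to control wells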
DAGLB inhibitor: blocks human DAGLB lipase activity; Q8NCG7; HEK293T DAGLB membrane lysate, EnzChek fluorogenic substrate; inhibition, % at 5.17 µM; 0.059% of 340,000 active; in the data active means inhibition above about 34%;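 further: 0% = enzyme with vehicle and 100% = wells lacking enzyme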
MT1-MMP act inh: blocks activation of human MT1-MMP. P50281. HT1080 RFP-PRO-GFP cells, GFP/RFP ratio fluorescence, overnight; percent of plate control window, DMSO zero. GFP/RFP ratio change, % at 20 µM. 0.061% of 360,000 active. AID 651647;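 active means GFP/RFP ratio change of at least 30% with cell ATP level not reduced by more than half and red fluorescence within 50% of control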
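Test system: HT1080 cells expressing an RFP-PRO-GFP fluorescent reporter construct / Compound dosing: single-point 20 µM compound, 1% DMSO / Schedule: cells overnight before dosing, compound overnight, 37 °C, 5% CO2 / Evaluation: GFP/RFP fluorescence ratio / Control set: DMSO and RFP-L50D-GFP cell wells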
NR2E3 ag confirm: NR2E3 agonism confirmed in two-hybrid assay; shares compounds with NR2E3 ag-1; CHO-S mammalian two-hybrid NR2E3-NCOR, luciferase luminescence; inhibition, % at 3.98 µM; 51% of 2,300 active; AID 624378;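 active means average inhibition above a cutoff equal to the mean inhibition of all tested compounds plus one SD, cut at about 70% in these data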;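 further: 0% = DMSO in NR2E3 cells and 100% = DMSO in cells lacking NR2E3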
GAL4-VP16 luc: counter-screen for NR2E3 agonists: GAL4-VP16 reporter inhibitors. shares compounds with NR2E3 ag-1. CHO-S GAL4-VP16 luciferase reporter, luminescence. inhibition, % at 3.98 µM. 29% of 2,300 active. AID 624379;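 active means mean inhibition above a cutoff equal to the average over all tested compounds plus one standard deviation, cut at about 70% in these data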;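 further: luciferase from a UAS reporter driven by GAL4-VP16 transactivation; 0% = DMSO with VP16-transfected cells and 100% = DMSO with cells lacking VP16; higher means less reporter light so more repression of VP16 activity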
* hit, by the source's call; / = no result shown.

SMILES	Vif imaging	NR2E3 ag-1	HCV core dimer	NR2E3 ag-2	DAGLB inhibitor	MT1-MMP act inh	NR2E3 ag confirm	GAL4-VP16 luc
CCc1cc(C(=O)NC2CCCN(Cc3ccccc3F)C2)n(C)n1 (stereo unspecified)	-11	69	0	-1	-1	-3	37	44
CN1/C(=C\C(=O)C(F)F)C(C)(C)c2ccccc21	/	4	2	3	-2	6	/	/
CCOC(=O)N1CCN(C(=O)C[C@@H]2C[C@@]3(C(=O)OC)CC(C)(C)CC=C3N(Cc3ccccc3)C2=O)CC1	/	/	/	/	/	6	/	/
Cc1nnc(N2C(=O)C(=O)/C(=C(/O)c3ccc4c(c3)OCCO4)C2c2cccc([N+](=O)[O-])c2)s1 (stereo unspecified)	/	-24	/	/	2	-2	/	/
CNc1nc(-c2ccc(S(=O)(=O)N3CCCCC3)cc2)cs1	-3	54	/	7	1	-1	-27	-7
Cc1nn(Cc2ccc(Cl)c(Cl)c2)c(C)c1NC(=O)c1cc(-c2ccco2)on1	-7	51	14	2	4	-13	79*	66
CCN1/C(=C/c2ccc3cc(C)ccc3[n+]2CC)Sc2ccccc21	12	91*	-70	-25	-15	-37	99*	89*
COc1cc2c(cc1OC)/C(=C/C(=O)c1cccc([N+](=O)[O-])c1)NCC2	-2	-20	-20	2	-2	0	/	/
COc1ccccc1N1CCN(C(=O)C2CCCN(S(=O)(=O)c3ccc4c(c3)oc(=O)n4C)C2)CC1 (stereo unspecified)	-9	85*	-5	1	2	-4	66	50
CC(C)(C)C(=O)Nc1cc2nn(-c3ccccc3)nc2cc1Cl	6	92*	/	/	-6	0	75*	55
Cc1cccc(CNC(=O)c2cc(S(=O)(=O)N3CCOCC3)cn2C)c1	4	12	7	-2	2	1	/	/
COc1cccc(CNc2nc(NCC3CC3)nc3ccsc23)c1	/	84*	/	/	/	9	41	41
N#CC1(NC(=O)COC(=O)Cn2[nH]c(=O)c3ccccc3c2=O)CCCCC1	-7	-11	0	0	0	0	/	/
COc1cc2cc(C(=O)Nc3ccc4c(c3)OCCO4)[nH]c2cc1OC	-5	57	-22	3	4	3	34	-4
O=C(OC1CCOC1=O)C1CCN(S(=O)(=O)c2c(Cl)cccc2Cl)CC1 (stereo unspecified)	1	-9	-1	0	-2	-14	/	/
Cc1nn(C(C)(C)C)c(C)c1/C=N/OC(=O)Nc1ccc(Cl)c(Cl)c1	5	92*	2	-2	-2	0	36	96*
O=C1C(NS(=O)(=O)c2ccccc2)=C(N2CCN(c3ccc(F)cc3)CC2)C(=O)c2ccccc21	-4	-4	5	0	27	14	/	/
CC1(C)CC(=NOC(=O)c2ccccc2)CC(C)(C)N1O	-1	24	-6	-1	6	1	/	/
COc1ccc(/C=N/Nc2ncnc3c2[nH]c2ccccc23)c(OC)c1OC	0	0	4	1	4	9	/	/
Cc1cccc(-n2ncc3c2CCCC3NC(=O)C2(C(N)=O)CC2)c1C (stereo unspecified)	/	78*	-13	0	-3	10	77*	67
CC(O)(c1ccccc1)c1nc(-c2cccc(C(F)(F)F)c2)cs1 (stereo unspecified)	/	13	/	/	/	-5	/	/
CN1CCN(C(CNC(=O)c2ccc(Br)o2)c2ccc(F)cc2)CC1 (stereo unspecified)	/	-4	-3	1	3	0	/	/
CCOc1ccc(C(=O)O/N=C(\N)c2ccccn2)cc1	1	52	/	/	0	4	-58	-126
COc1ccc(-n2cccc2/C=C2\C(=N)N3N=C(C(C)C)SC3=NC2=O)cc1	3	-61	24	0	4	2	/	/
CC(OC(=O)Cn1[nH]c(=O)c2ccccc2c1=O)C(=O)c1ccccc1 (stereo unspecified)	-8	-13	1	1	-5	4	/	/
Cc1cc2nc(-c3ccc(C#N)cc3)c(Cc3cccc(F)c3)n2c(C)c1Br	/	6	/	/	/	-4	/	/
CCN(CC)c1ccc(Nc2nc(N3CCOCC3)c3ccccc3n2)cc1	-7	72*	-17	1	1	2	74*	69
